Experimental data taken from ChEMBL document CHEMBL4177701, “A novel series of enoyl reductase inhibitors targeting the ESKAPE pathogens, Staphylococcus aureus and Acinetobacter baumannii” (Bioorg Med Chem, 2018).
Values after ≈ are worked out from the molar mass of the structure shown. Active and inactive are the calls of the source. The rule behind the calls is not given here.

Experiments:
Staphylococcus aureus [1] = experiment: Antibacterial activity against Staphylococcus aureus RN4220 by microbroth dilution method; type: functional
Method in brief: (§1)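 Broth microdilution MIC; reported value is mean of at least two runs, within two-fold experimental uncertainty.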

Staphylococcus aureus [2] = experiment: Antibacterial activity against Staphylococcus aureus RN4220 over-expressing FabI by microbroth dilution method; type: functional; method in brief: as §1
Escherichia coli [3] = experiment: Antibacterial activity against Escherichia coli BW25113 harboring TolC deletion mutant by microbroth dilution method; type: functional; method in brief: as §1
Staphylococcus aureus [4] = experiment: Antibacterial activity against methicillin-resistant Staphylococcus aureus subsp. aureus Rosenbach ATCC 43300 by microbroth dilution method; type: functional; method in brief: as §1
Escherichia coli [5] = experiment: Antibacterial activity against Escherichia coli BW25113 mutant by microbroth dilution method; type: functional; method in brief: as §1
[6] = Competitive inhibition of Acinetobacter baumannii 2208 ATCC 19606 FabI using crotonyl-CoA as substrate in presence of NADPH/NADH after 10 mins by fluorescence assay; set-up: species or system Acinetobacter baumannii ATCC 19606 = CIP 70.34 = JCM 6841
[7] = test system: Acinetobacter baumannii ATCC 19606 = CIP 70.34 = JCM 6841; experiment: Binding affinity to Acinetobacter baumannii 2208 ATCC 19606 FabI by SPR assay
Acinetobacter baumannii [8] = experiment: Antibacterial activity against Acinetobacter baumannii 2208 ATCC 19606 by microbroth dilution method; type: functional; details: ATCC 19606 = CIP 70.34 = JCM 6841 2208
Method in brief: (§2)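 Microbroth dilution MIC; each value is the mean of at least two runs, within two-fold experimental uncertainty.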

Acinetobacter baumannii [9] = experiment: Synergistic antibacterial activity against Acinetobacter baumannii 2208 ATCC 19606 assessed as colistin MIC by checkerboard method; type: functional; details: ATCC 19606 = CIP 70.34 = JCM 6841 2208
[10] = target: T1, Enoyl-[acyl-carrier-protein] reductase [NADPH] FabI (Staphylococcus aureus) (UniProt Q6GI75); experiment: Binding affinity to Staphylococcus aureus subsp. aureus Rosenbach ATCC 43300 FabI by SPR assay
T1 sequence (whole entry): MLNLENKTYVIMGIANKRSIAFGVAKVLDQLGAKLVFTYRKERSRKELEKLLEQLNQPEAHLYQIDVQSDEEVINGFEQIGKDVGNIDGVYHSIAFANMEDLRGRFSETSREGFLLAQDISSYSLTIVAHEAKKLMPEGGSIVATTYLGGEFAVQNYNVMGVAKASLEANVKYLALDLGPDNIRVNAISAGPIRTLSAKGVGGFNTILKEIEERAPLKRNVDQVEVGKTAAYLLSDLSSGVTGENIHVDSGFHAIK

[11] = Inhibition of Acinetobacter baumannii 2208 ATCC 19606 FabI using crotonyl-CoA as substrate in presence of NADPH/NADH after 10 mins by fluorescence assay; set-up: species or system Acinetobacter baumannii ATCC 19606 = CIP 70.34 = JCM 6841
Method in brief: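 AbFabI, 200 nM, in 50 mM MES/100 mM NaCl with 200 μM NADH, 0.1 mg/mL BSA and 0.01% triton. Reaction started with 300 μM crotonyl-CoA. NADH fluorescence read at 340/460 nm. Compounds tested at 0.4 nM–200 μM. Initial 10-min slopes were compared with a DMSO no-compound control. At least two independent experiments, each in duplicate; two-fold uncertainty.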

[12] = target: T2, Enoyl-[acyl-carrier-protein] reductase [NADPH] FabI (Staphylococcus aureus, UniProt Q6GI75); experiment: Competitive inhibition of Staphylococcus aureus subsp. aureus Rosenbach ATCC 43300 FabI using crotonyl-CoA as substrate in presence of NADPH/NADH after 10 mins by fluorescence assay
T2 sequence (Q6GI75 whole entry): T1 sequence (whole entry)

Acinetobacter baumannii [13] = experiment: Synergistic antibacterial activity against Acinetobacter baumannii 2208 ATCC 19606 assessed as fractional inhibitory concentration in presence of colistin by checkerboard method; type: functional, ATCC 19606 = CIP 70.34 = JCM 6841 2208
Acinetobacter baumannii [14] = experiment: Synergistic antibacterial activity against Acinetobacter baumannii 2208 ATCC 19606 in presence of colistin by checkerboard method; type: functional; details: ATCC 19606 = CIP 70.34 = JCM 6841 2208
Staphylococcus aureus [15] = experiment: Antibacterial activity against Staphylococcus aureus Newman by microbroth dilution method; type: functional; method in brief: as §2
[16] = target: T2, Enoyl-[acyl-carrier-protein] reductase [NADPH] FabI; experiment: Inhibition of Staphylococcus aureus subsp. aureus Rosenbach ATCC 43300 FabI using crotonyl-CoA as substrate in presence of NADPH/NADH after 10 mins by fluorescence assay
Method in brief: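 SaFabI enzyme, 300 nM, in 50 mM MES/100 mM NaCl with 200 μM NADPH, 0.1 mg/mL BSA, 0.01% triton; started with 400 μM crotonyl-CoA. NADPH fluorescence at 340/460 nm. Compounds 0.4 nM–200 μM. Slopes over first 10 min compared with DMSO control for % inhibition. At least two independent experiments, each in duplicate. Two-fold experimental uncertainty.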

Row | Structure (SMILES) | Activity (Staphylococcus aureus [1]) | Activity (Staphylococcus aureus [2]) | MIC (Escherichia coli [3]) | MIC (Staphylococcus aureus [4]) | MIC (Escherichia coli [5]) | MIC (Staphylococcus aureus [2]) | Ki [6] | Activity [7] | MIC (Acinetobacter baumannii [8]) | MIC (Acinetobacter baumannii [9]) | Activity [10] | IC50 [11] | Ki [12] | FIC (Acinetobacter baumannii [13]) | MIC (Acinetobacter baumannii [14]) | MIC (Staphylococcus aureus [15]) | MIC (Staphylococcus aureus [1]) | IC50 [16]
1 | CC[C@H]1OC(=O)[C@H](C)[C@@H](O[C@H]2C[C@@](C)(OC)[C@@H](O)[C@H](C)O2)[C@H](C)[C@@H](O[C@@H]2O[C@H](C)C[C@H](N(C)C)[C@H]2O)[C@](C)(O)C[C@@H](C)C(=O)[C@H](C)[C@@H](O)[C@]1(C)O | Active | Active | – | – | – | – | – | – | – | – | – | – | – | – | – | – | – | –
2 | CN(C)[C@@H]1C(O)=C(C(N)=O)C(=O)[C@@]2(O)C(O)=C3C(=O)c4c(O)cccc4[C@@](C)(O)[C@H]3C[C@@H]12 | Active | Active | – | – | – | – | – | – | – | – | – | – | – | – | – | – | – | –
3 | CN[C@@H]1[C@H](O[C@H]2[C@H](O[C@H]3[C@H](O)[C@@H](O)[C@H](N=C(N)N)[C@@H](O)[C@@H]3N=C(N)N)O[C@@H](C)[C@]2(O)C=O)O[C@@H](CO)[C@H](O)[C@H]1O | Active | Active | – | – | – | – | – | – | – | – | – | – | – | – | – | – | – | –
4 | O=C(N[C@H](CO)[C@H](O)c1ccc([N+](=O)[O-])cc1)C(Cl)Cl | Active | Active | – | – | – | – | – | – | – | – | – | – | – | – | – | – | – | –
5 | CC(=O)Nc1ccc(/C=C/C(=O)N2CCC(c3ccc4c(c3)OCO4)C2)cn1 (racemic) | – | – | > 200 µg/mL | > 200 µg/mL | > 200 µg/mL | > 200 µg/mL | 4.3 µM | Active | > 200 µg/mL | 1.56 µg/mL | Active | 8.5 µM | 0.4 µM | – | – | – | – | –
6 | O=C(Cc1ccccc1Cl)N1CCC(c2nccs2)C1 (racemic) | – | – | > 100 µg/mL | 100 µg/mL (≈ 326 µM) | > 100 µg/mL | > 200 µg/mL | 7 µM | Active | > 200 µg/mL | 0.39 µg/mL | Active | 14 µM | 2.2 µM | 0.75 | 50 µg/mL | 163 µM | – | –
7 | O=C(Cc1c(F)cccc1F)N1CCC(c2ccc3c(c2)OCO3)C1 (racemic) | – | – | – | > 200 µg/mL | > 200 µg/mL | > 200 µg/mL | 27 µM | Active | > 200 µg/mL | – | Active | 54 µM | 0.9 µM | – | – | – | – | –
8 | CC(=O)Nc1ccc(/C=C/C(=O)N2CCC(c3nccs3)C2)cn1 (racemic) | – | – | > 200 µg/mL | > 200 µg/mL | > 200 µg/mL | – | 10 µM | Active | > 200 µg/mL | 0.39 µg/mL | Active | 20 µM | 1.7 µM | 1 | 100 µg/mL | > 200 µg/mL | > 200 µg/mL | –
9 | COc1ccc(C2CCN(C(=O)Cc3ccccc3Cl)C2)cc1 (racemic) | – | – | > 200 µg/mL | > 200 µg/mL | – | – | > 100 µM | Active | > 200 µg/mL | – | Active | > 200 µM | 4.6 µM | – | – | – | > 200 µg/mL | –
10 | CC(=O)Nc1ccc(/C=C/C(=O)N2CCC(c3ccccc3)C2)cn1 (racemic) | – | – | 12.5 µg/mL (≈ 37.3 µM) | > 200 µg/mL | – | > 200 µg/mL | 0.2 µM | Active | > 200 µg/mL | 3.1 µg/mL | Active | 0.47 µM | 0.4 µM | – | – | > 200 µg/mL | > 200 µg/mL | –
11 | COc1ccccc1C1CCN(C(=O)Cc2ccccc2F)C1 (racemic) | – | – | – | 100 µg/mL (≈ 319 µM) | > 200 µg/mL | 100 µg/mL (≈ 319 µM) | 1.1 µM | Active | > 200 µg/mL | – | Active | 2.1 µM | 1.7 µM | – | – | 160 µM | 50 µg/mL (≈ 160 µM) | –
12 | COc1ccccc1C1CCN(C(=O)Cc2cccc(F)c2F)C1 (racemic) | – | – | – | 100 µg/mL (≈ 302 µM) | > 200 µg/mL | > 200 µg/mL | 3.7 µM | Active | > 200 µg/mL | – | Active | 7.4 µM | 1.1 µM | – | – | 100 µg/mL | 100 µg/mL (≈ 302 µM) | –
13 | COc1ccccc1C1CCN(C(=O)/C=C/c2ccc(NC(C)=O)cc2)C1 (racemic) | – | – | – | > 200 µg/mL | > 200 µg/mL | > 200 µg/mL | > 50 µM | Active | > 200 µg/mL | – | Active | > 100 µM | > 37.1 µM | – | – | – | – | > 100 µM
14 | O=C(Cc1ccccc1F)N1CCC(c2ccc3c(c2)OCO3)C1 (racemic) | – | – | – | > 200 µg/mL | > 200 µg/mL | > 200 µg/mL | 16 µM | Active | > 200 µg/mL | – | Active | 32 µM | 1 µM | – | – | – | – | –
15 | COc1ccc(C2CCN(C(=O)/C=C/c3ccc(NC(C)=O)nc3)C2)cc1 (racemic) | – | – | – | – | > 200 µg/mL | > 200 µg/mL | > 100 µM | Active | > 200 µg/mL | – | Active | > 200 µM | 1.3 µM | – | – | – | – | 3.6 µM
16 | CC(=O)Nc1ccc(/C=C/C(=O)N2CCC(c3ccccn3)C2)cn1 (racemic) | – | – | > 200 µg/mL | > 200 µg/mL | > 200 µg/mL | – | 3.6 µM | Active | > 200 µg/mL | 0.39 µg/mL | Active | 7.1 µM | 10.5 µM | 1 | 100 µg/mL | > 200 µg/mL | > 200 µg/mL | –
17 | O=C(Cc1cccc(F)c1F)N1CCC(c2ccc3c(c2)OCO3)C1 (racemic) | – | – | – | > 200 µg/mL | > 200 µg/mL | – | 6.9 µM | Active | > 200 µg/mL | – | Active | 13.7 µM | 2 µM | – | – | – | > 200 µg/mL | –
